Measurements as given in ChEMBL document CHEMBL4138126, “Synthesis, antiproliferative, anti-tubulin activity, and docking study of new 1,2,4-triazoles as potential combretastatin analogues” (Eur J Med Chem, 2017).

Key:
HL-60(TB) = assay: Growth inhibition of human HL-60(TB) cells assessed as cell growth at 10 uM after 48 hrs by sulforhodamine B assay; type: functional; conditions: HL-60, 48 h, read-out: Activity
Method in brief: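 Screened by the NCI in its 60-cell-line panel covering nine cancer types, including leukemia. Compounds were added at a single concentration, and the cultures were incubated for 48 h. Results are reported as percent growth inhibition.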

K562 = assay: Growth inhibition of human K562 cells assessed as cell growth at 10 uM after 48 hrs by sulforhodamine B assay; type: functional; conditions: K562, 48 h, read-out: Activity
Method in brief: (§1)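 NCI 60-cell-line panel screen (nine cancer types). Compounds added at single concentration 10^-5 M, cultures incubated 48 h; growth inhibition percentages reported.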

MOLT-4 = assay: Growth inhibition of human MOLT4 cells assessed as cell growth at 10 uM after 48 hrs by sulforhodamine B assay; type: functional; conditions: MOLT-4, 48 h, read-out: Activity; method in brief: as §1
SR = assay: Growth inhibition of human SR cells assessed as cell growth at 10 uM after 48 hrs by sulforhodamine B assay; type: functional; conditions: read-out: Activity
Method in brief: (§2)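 NCI 60-cell-line panel from nine tumour types (leukaemia, lung, colon, CNS, melanoma, ovarian, renal, prostate, breast). Each compound was added at one single concentration, and cultures were incubated for 48 h. Results are reported as percent growth inhibition.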

A549 = assay: Growth inhibition of human A549/ATCC cells assessed as cell growth at 10 uM after 48 hrs by sulforhodamine B assay; type: functional; conditions: A549, 48 h, read-out: Activity; method in brief: as §1
EKVX = assay: Growth inhibition of human EKVX cells assessed as cell growth at 10 uM after 48 hrs by sulforhodamine B assay; type: functional; conditions: read-out: Activity; method in brief: as §1
HOP-62 = assay: Growth inhibition of human HOP62 cells assessed as cell growth at 10 uM after 48 hrs by sulforhodamine B assay; type: functional; conditions: HOP-62, 48 h, read-out: Activity; method in brief: as §1
NCI-H322M = assay: Growth inhibition of human NCI-H322M cells assessed as cell growth at 10 uM after 48 hrs by sulforhodamine B assay; type: functional; conditions: read-out: Activity; method in brief: as §1
NCI-H460 = assay: Growth inhibition of human NCI-H460 cells assessed as cell growth at 10 uM after 48 hrs by sulforhodamine B assay; type: functional; conditions: NCI-H460, 48 h, read-out: Activity; method in brief: as §1
COLO 205 = assay: Growth inhibition of human COLO205 cells assessed as cell growth at 10 uM after 48 hrs by sulforhodamine B assay; type: functional; conditions: COLO 205, 48 h, read-out: Activity; method in brief: as §1
HCC 2998 = assay: Growth inhibition of human HCC2998 cells assessed as cell growth at 10 uM after 48 hrs by sulforhodamine B assay; type: functional; conditions: HCC 2998, 48 h, read-out: Activity; method in brief: as §1
HCT-116 = assay: Growth inhibition of human HCT116 cells assessed as cell growth at 10 uM after 48 hrs by sulforhodamine B assay; type: functional; conditions: HCT-116, 48 h, read-out: Activity; method in brief: as §1
SF-268 = assay: Growth inhibition of human SF268 cells assessed as cell growth at 10 uM after 48 hrs by sulforhodamine B assay; type: functional; conditions: SF-268, 48 h, read-out: Activity; method in brief: as §1
U-251 = assay: Growth inhibition of human U251 cells assessed as cell growth at 10 uM after 48 hrs by sulforhodamine B assay; type: functional; conditions: U-251, 48 h, read-out: Activity; method in brief: as §2
SK-MEL-28 = assay: Growth inhibition of human SK-MEL-28 cells assessed as cell growth at 10 uM after 48 hrs by sulforhodamine B assay; type: functional; conditions: SK-MEL-28, 48 h, read-out: Activity; method in brief: as §1
SK-MEL-5 = assay: Growth inhibition of human SK-MEL-5 cells assessed as cell growth at 10 uM after 48 hrs by sulforhodamine B assay; type: functional; conditions: SK-MEL-5, 48 h, read-out: Activity; method in brief: as §1
UACC-257 = assay: Growth inhibition of human UACC257 cells assessed as cell growth at 10 uM after 48 hrs by sulforhodamine B assay; type: functional; conditions: UACC-257, 48 h, read-out: Activity; method in brief: as §2
UACC-62 = assay: Growth inhibition of human UACC62 cells assessed as cell growth at 10 uM after 48 hrs by sulforhodamine B assay; type: functional; conditions: UACC-62, 48 h, read-out: Activity; method in brief: as §2
IGROV-1 = assay: Growth inhibition of human IGROV1 cells assessed as cell growth at 10 uM after 48 hrs by sulforhodamine B assay; type: functional; conditions: IGROV-1, 48 h, read-out: Activity; method in brief: as §1
OVCAR-8 = assay: Growth inhibition of human OVCAR8 cells assessed as cell growth at 10 uM after 48 hrs by sulforhodamine B assay; type: functional; conditions: OVCAR-8, 48 h, read-out: Activity; method in brief: as §1
ACHN = assay: Growth inhibition of human ACHN cells assessed as cell growth at 10 uM after 48 hrs by sulforhodamine B assay; type: functional; conditions: read-out: Activity; method in brief: as §1
CAKI-1 = assay: Growth inhibition of human CAKI-1 cells assessed as cell growth at 10 uM after 48 hrs by sulforhodamine B assay; type: functional; conditions: CAKI-1, 48 h, read-out: Activity; method in brief: as §1
SN12C = assay: Growth inhibition of human SN12C cells assessed as cell growth at 10 uM after 48 hrs by sulforhodamine B assay; type: functional; conditions: read-out: Activity; method in brief: as §2
TK-10 = assay: Growth inhibition of human TK10 cells assessed as cell growth at 10 uM after 48 hrs by sulforhodamine B assay; type: functional; conditions: TK-10, 48 h, read-out: Activity; method in brief: as §2
UO-31 = assay: Growth inhibition of human UO31 cells assessed as cell growth at 10 uM after 48 hrs by sulforhodamine B assay; type: functional; conditions: UO-31, 48 h, read-out: Activity; method in brief: as §2
MDA-MB-231 = assay: Growth inhibition of human MDA-MB-231 cells assessed as cell growth at 10 uM after 48 hrs by sulforhodamine B assay; type: functional; conditions: MDA-MB-231, 48 h, read-out: Activity; method in brief: as §1
Hs-578T = assay: Growth inhibition of human Hs 578T cells assessed as cell growth at 10 uM after 48 hrs by sulforhodamine B assay; type: functional; conditions: read-out: Activity; method in brief: as §1
BT-549 = assay: Growth inhibition of human BT549 cells assessed as cell growth at 10 uM after 48 hrs by sulforhodamine B assay; type: functional; conditions: BT-549, 48 h, read-out: Activity; method in brief: as §1
MDA-MB-468 = assay: Growth inhibition of human MDA-MB-468 cells assessed as cell growth at 10 uM after 48 hrs by sulforhodamine B assay; type: functional; conditions: MDA-MB-468, 48 h, read-out: Activity; method in brief: as §1
HL-60 = assay: Cytotoxicity in human HL60 cells assessed as reduction in cell viability incubated for 48 hrs by MTT assay; type: functional, cell-based; conditions: HL-60, 48 h
Method in brief: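 HepG2 and HL60 (ATCC) grown in DMEM with 10% FBS, 2 mM L-glutamine, penicillin/streptomycin, amphotericin B at 37 °C, 5% CO2. Samples dissolved in DMSO, diluted thousandfold in assay. Cells seeded in serum-free medium, treated with serial concentrations 48 h; MTT 4 h, formazan dissolved in acidified isopropanol, A570. Triplicates averaged; viability relative to untreated/vehicle control.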

| Compound | growth at 10 µM (HL-60(TB)) [%] | growth at 10 µM (K562) [%] | growth at 10 µM (SR) [%] | growth at 10 µM (A549) [%] | growth at 10 µM (EKVX) [%] | growth at 10 µM (HOP-62) [%] | growth at 10 µM (NCI-H322M) [%] | growth at 10 µM (NCI-H460) [%] | growth at 10 µM (COLO 205) [%] | growth at 10 µM (HCC 2998) [%] | growth at 10 µM (HCT-116) [%] | growth at 10 µM (SF-268) [%] | growth at 10 µM (U-251) [%] | growth at 10 µM (SK-MEL-28) [%] | growth at 10 µM (SK-MEL-5) [%] | growth at 10 µM (UACC-62) [%] | growth at 10 µM (IGROV-1) [%] | growth at 10 µM (OVCAR-8) [%] | growth at 10 µM (ACHN) [%] | growth at 10 µM (SN12C) [%] | also measured |
| --- | --- | --- | --- | --- | --- | --- | --- | --- | --- | --- | --- | --- | --- | --- | --- | --- | --- | --- | --- | --- | --- |
| CCOc1ccc(-n2nc(C(=O)Nc3ccccc3OC)nc2-c2cc(OC)c(OC)c(OC)c2)cc1 | 73.2 | 79.6 | 65.7 | 77.3 | 76.3 | 86.5 | 77.4 | 83.4 | 78.7 | 99.7 | 72.7 | 89.2 | 94 | 78.3 | 73.8 | 85.2 | 99.3 | 90.3 | 79.3 | 83.1 | growth at 10 µM (MOLT-4): 76.5%; growth at 10 µM (UACC-257): 97.9%; growth at 10 µM (CAKI-1): 66.7%; growth at 10 µM (TK-10): 89.2%; growth at 10 µM (UO-31): 59.6%; growth at 10 µM (MDA-MB-231): 44.5%; growth at 10 µM (Hs-578T): 81.5%; growth at 10 µM (BT-549): 77.6%; growth at 10 µM (MDA-MB-468): 92.3% |
| COc1cccc(-n2nc(C(=O)NCc3ccccc3C)nc2-c2cc(OC)c(OC)c(OC)c2)c1 | 89 | 90.8 | 65.8 | 69.2 | 73.3 | 71 | 87.5 | 96.4 | 84.3 | 96 | 85.2 | 85.8 | 85 | 107 | 86.8 | 72.5 | 72 | 87.3 | 90.5 | 91.7 | IC50 (HL-60): 89.4 µM; growth at 10 µM (MOLT-4): 80%; growth at 10 µM (TK-10): 73.2%; growth at 10 µM (UO-31): 35.9%; growth at 10 µM (MDA-MB-231): 73.5%; growth at 10 µM (Hs-578T): 77.6%; growth at 10 µM (BT-549): 86.2%; growth at 10 µM (MDA-MB-468): 90.1% |
| CCOc1ccc(-n2nc(C(=O)Nc3ccc(F)c(F)c3F)nc2-c2cc(OC)c(OC)c(OC)c2)cc1 | 81.5 | 90.7 | 86.5 | 85.7 | 78.5 | 86.5 | 69.5 | 104 | 90 | 94.6 | 73.4 | 82.3 | 98.2 | 86.7 | 87 | 89.7 | 95.6 | 93.4 | 85.2 | 86.5 | IC50 (HL-60): 10.9 µM; growth at 10 µM (UACC-257): 101%; growth at 10 µM (CAKI-1): 60.5%; growth at 10 µM (TK-10): 101%; growth at 10 µM (UO-31): 51.5%; growth at 10 µM (MDA-MB-231): 73.6%; growth at 10 µM (Hs-578T): 80.7%; growth at 10 µM (BT-549): 78.9%; growth at 10 µM (MDA-MB-468): 90.2% |
| COc1cccc(-n2nc(C(=O)NCc3ccccc3OC)nc2-c2cc(OC)c(OC)c(OC)c2)c1 | 103 | 122 | 93.8 | 92.8 | 91.1 | 85.9 | 94.3 | 111 | 101 | 92.1 | 102 | 95.5 | 97.1 | 115 | 107 | 97.4 | 88.5 | 103 | 106 | 94.8 | IC50 (HL-60): > 100 µM; growth at 10 µM (MOLT-4): 103%; growth at 10 µM (TK-10): 81%; growth at 10 µM (UO-31): 59.1%; growth at 10 µM (MDA-MB-231): 93%; growth at 10 µM (Hs-578T): 99.9%; growth at 10 µM (BT-549): 103%; growth at 10 µM (MDA-MB-468): 99.9% |
